Screening data: PubChem BioAssay, The Scripps Research Institute Molecular Screening Center
IMP-1 inh: inhibitors of Pseudomonas aeruginosa IMP-1 metallo-beta-lactamase; purified IMP-1, nitrocefin hydrolysis, epi-absorbance fluorescence; hit rate 0.45% among 290,000; inhibition, % at 5.6 µM;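 active means inhibition above the mean plus 3 SD of all compounds in the same screening run, cut at about 4.5% in these data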;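 further: 0% = IMP-1 with DMSO and 100% = DMSO wells lacking enzyme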
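System – purified recombinant IMP-1 beta-lactamase · Input – IMP-1 dispensed at 0.2 nM · Timing – 15 min preincubation plus 25 min reaction at 25 °C · Signal – Epi-absorbance fluorescence, 480 nm excitation, 530 nm emission · Measure – percent IMP-1 inhibition derived from blank-referenced optical density · Controls – Enzyme-plus-DMSO low control, enzyme-free DMSO high control · Replication – singlicate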
PfM18AAP inh-1: PfM18AAP enzyme inhibition. recombinant PfM18AAP, H-Glu-NHMec fluorogenic cleavage. inhibition, % at 7.35 µM. hit rate 1.2% among 290,000;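 active means inhibition above the campaign mean inhibition over all tested compounds plus 3 SD, cut at about 28% in these data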;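 further: 0% = plate median of test compound wells and 100% = 2 mM ZnCl2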
sPLA2-III inh: Blocks human group III sPLA2 activity; Q9NZ20; QFRET BODIPY PC-A2 liposome hydrolysis, fluorescence; inhibition, % at 12.2 µM; hit rate 0.56% among 370,000; AID 743126;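 active means inhibition above mean plus 3 SD of compounds lying within the high and low control bounds, cut at about 19% in these data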;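 further: 0% = median of test compound wells and 100% = no enzyme DMSO wells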
Target sequence (Q9NZ20 whole entry, looked up): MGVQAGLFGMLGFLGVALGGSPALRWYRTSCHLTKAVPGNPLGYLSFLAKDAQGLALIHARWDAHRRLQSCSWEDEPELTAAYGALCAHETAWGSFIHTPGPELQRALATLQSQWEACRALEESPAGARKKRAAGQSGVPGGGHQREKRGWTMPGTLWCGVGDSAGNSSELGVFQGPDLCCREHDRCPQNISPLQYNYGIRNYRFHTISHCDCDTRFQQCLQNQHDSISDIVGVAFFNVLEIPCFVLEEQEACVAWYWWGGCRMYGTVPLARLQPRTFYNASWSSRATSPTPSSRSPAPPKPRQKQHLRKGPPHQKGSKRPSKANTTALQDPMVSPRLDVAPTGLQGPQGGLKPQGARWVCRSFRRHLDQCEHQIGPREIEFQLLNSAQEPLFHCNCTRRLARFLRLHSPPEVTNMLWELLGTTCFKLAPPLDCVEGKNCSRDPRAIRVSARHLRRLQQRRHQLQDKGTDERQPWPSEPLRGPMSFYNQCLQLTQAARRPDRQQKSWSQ
VIM-2 inh: blocks Pseudomonas aeruginosa VIM-2 metallo-beta-lactamase; inhibition, % at 5.6 µM; purified VIM-2, nitrocefin hydrolysis, epi-absorbance fluorescence; hit rate 0.89% among 290,000; AID 1527;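 active means inhibition above the mean of all tested compounds plus 3 SD, cutoff set per screening run, cut at about 7.5% in these data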;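 further: red hydrolysis product quenches plate fluorescence so inhibitors raise well fluorescence; 0% = enzyme with DMSO and 100% = DMSO without enzyme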
PfM18AAP inh-2: confirmation of Plasmodium falciparum M18 aspartyl aminopeptidase inhibitors. shares compounds with PfM18AAP inh-1. recombinant PfM18AAP, H-Glu-NHMec fluorogenic cleavage. inhibition, % at 7.35 µM. hit rate 28% among 2,400. AID 2170;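 active means mean inhibition over replicate wells above the hit cutoff set for the earlier primary screen, cut at about 29% in these data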;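 further: 0% = median of test compound wells and 100% = 2 mM ZnCl2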
CTSL1 counter: counter-screen for PFM18AAP inhibitors: confirmation of human cathepsin L inhibitors | shares compounds with PfM18AAP inh-1 | purified cathepsin L1, Z-Leu-Arg-MCA fluorescence | inhibition, % at 5.96 µM | 2,400 tested, under 10 active | AID 2178;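 active means average inhibition across replicates above the hit cutoff set in the earlier primary screen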;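 further: 0% = median of test compound wells and 100% = Z-Phe-Ala-diazomethylketone 1 µM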
Active calls of the source: *; x = not tested or not shown. Shown are actives, neighbours in structure and some others; about 2.4% of the full set was active somewhere.

SMILES	IMP-1 inh	PfM18AAP inh-1	sPLA2-III inh	VIM-2 inh	PfM18AAP inh-2	CTSL1 counter
Cc1snc(SCC(=O)c2ccc([N+](=O)[O-])cc2)c1C#N	-4	45*	7	9.5*	-22	6
CCc1cc2c(nc1CC)CCCN2S(=O)(=O)c1ccc(C#N)cc1	x	x	-4	x	x	x
COc1ccc(C(=O)n2cnnc2N)cc1	-1	48*	5	-3	61*	1
CC(=O)Nc1ccc(C23CC4CC(CC(C4)C2)C3)cc1	-2	7	-5	0	x	x
O=C1CSC(=S)N1/N=C/c1c(F)cccc1F	12*	37*	1	-2	-4	2
O=C1Nc2ccccc2Oc2cc([N+](=O)[O-])cc(Oc3ccccc3)c21	1	-5	0	-1	x	x
Cc1cc(OCC(=O)NC2CC(C)(C)NC(C)(C)C2)c(C)cc1Br	-1	0	7	-1	x	x
O=C(NCc1n[nH]c(=S)n1-c1ccc(Br)cc1)c1cccs1	-4	34*	13	-3	-12	-8
Cc1nnc(NC(=O)CSc2nnc(CNC(=O)c3ccc(F)cc3)o2)s1	1	16	0	-4	x	x
Cc1ccc(S(=O)(=O)NCCNC(=O)CN2CCOCC2)cc1	-1	6	-4	-1	x	x
Cc1[nH]n(-c2ccccc2)c(=S)c1C=NCCCN=Cc1c(C)[nH]n(-c2ccccc2)c1=S	-1	59*	11	-3	-4	1
NNc1nc(-c2ccccc2)nc2sc3c(c12)CCCC3	-1	32*	-2	-1	10	1
COc1cccc2cc(C(=O)N(Cc3ccccc3)CC3CCCO3)c(=O)oc12 (centres undefined)	-4	35*	-3	-1	-29	-1
CC(=O)NNC(=S)NC(=O)c1cccc([N+](=O)[O-])c1	-4	47*	15	-5	27	-1
COc1ccc(-c2nn3c(-c4ccccc4)nnc3s2)cc1	-4	-12	-16	-1	x	x
CCOC(=O)c1cnc2c(cnn2C)c1NCCC#N	0	-14	0	1	x	x
CN(Cc1c(F)cccc1Cl)C(=O)c1ccc(NC(=O)CC2SC(N3CCCC3)=NC2=O)cc1 (centres undefined)	x	x	-3	x	x	x
O=C1CCCC/C1=C\Nc1ccc(O)cc1	-4	25	2	0	x	x
O=C(c1ccc(Cl)cc1)c1c[nH]c(C(=O)NNc2ccccc2)c1	-1	33*	-4	-2	-6	-1
Cc1nc2ccccc2nc1N/N=C/c1ccc(O)cc1	-1	37*	0	7.8*	10	-2
Cc1cc(C)cc(C(=O)n2cnnc2N)c1	-6	48*	7	-1	59*	5
CCCCCOC(=O)Nc1ccc(S(=O)(=O)Nn2cnnc2)cc1	-4	46*	1	-3	48*	0
O=[N+]([O-])c1ccccc1NC(=S)N/N=C/c1ccc(O)c(O)c1	-3	59*	-1	2	40*	1
CCOC(=O)CNC(=S)n1ncnc1N	-1	58*	1	2	-14	2
NC(N)=N/N=C/c1cc([N+](=O)[O-])ccc1O	-1	27	-2	-3	x	x
SMILES	IMP-1 inh	PfM18AAP inh-1	sPLA2-III inh	VIM-2 inh	PfM18AAP inh-2	CTSL1 counter
O=C(Nc1cccc(Cl)c1)Nn1cnnc1	0	67*	9	-1	58*	-4
CC(C)c1c(C#N)c(N)nc(SCC(=O)c2cc3ccccc3oc2=O)c1C#N	-2	3	-5	-2	x	x
O=C(CN1C(=O)C2C3C=CC(C3)C2C1=O)OCC(=O)c1ccc([N+](=O)[O-])cc1 (centres undefined)	3	42*	3	1	-19	0
Nc1cc(C(=O)O)ccc1Nc1ccccc1	-2	54*	-17	-4	-5	0
Cc1cc(NC(=O)CSCC(=O)N(c2ccc(F)cc2)C(C(=O)NC2CCCCC2)c2ccc(O)c(O)c2)no1 (centres undefined)	-1	68*	-30	0	52*	1
NS(=O)(=O)c1ccc(NC(=S)NC2CCCCC2)cc1	-2	43*	-6	-4	-4	1
O=C(Nc1ccc(F)cc1F)C1CCN(c2ncnc3c2sc2cccc(F)c23)CC1	-2	-1	-2	3	x	x
O=C(Cc1ccccc1)NCC(=O)OCC(=O)c1ccc([N+](=O)[O-])cc1	0	39*	-3	2	4	-10
COc1cc([N+](=O)[O-])ccc1NC(=O)Nn1cnnc1	-1	84*	7	1	81*	1
COc1ccc2nc(NC(=O)C3COc4ccccc4O3)sc2c1 (centres undefined)	-4	-4	-1	-3	x	x
CCN(CC)S(=O)(=O)c1cc([N+](=O)[O-])ccc1NNC(=O)Nc1ccc(Cl)c(Cl)c1	-5	50*	-2	-5	13	5
O=C(C1=C(O)C(=O)N(CCN2CCOCC2)C1c1ccc(Cl)cc1)c1cc2ccccc2o1 (centres undefined)	0	11	-2	-2	x	x
CCn1c(N)c(C(=O)NC)sc1=S	-3	50*	7	-2	37*	-1
CCC(C(=O)Nc1c(C)cccc1C)n1c(-c2ccc(-c3ccccc3)cc2)nc2ccccc21 (centres undefined)	x	x	1	x	x	x
Cc1oc2c(O)c(O)ccc2c(=O)c1-c1ccc(Cl)cc1	-4	44*	7	-1	19	-3
CCOC(=O)[C@@]12CCCC3=C1N(CCC3)C(=O)[C@H]2CC(=O)N1CCC(c2ccccc2)CC1	x	x	1	x	x	x
CN(C)c1cccc(NC(=O)Cc2ccc(F)cc2)c1	-3	39*	8	-2	-10	1
CCC1CCC2(CC1)NNC(=S)NN2	-4	35*	8	-2	39*	0
COc1ccc(C2/C(=C(/O)c3ccc4c(c3)CC(C)O4)C(=O)C(=O)N2CCN2CCOCC2)cc1 (centres undefined)	-2	9	6	-2	x	x
O=C(NC1CCCCN(Cc2cccc(F)c2)C1=O)c1cccc(F)c1 (centres undefined)	x	x	0	x	x	x
O=C1c2ccccc2S(=O)(=O)N1Cc1nnc(-c2ccccc2Br)o1	-1	-15	-5	4	x	x
COc1cc(/C=C2\SC(=S)N(Nc3ccccc3)C2=O)ccc1O	-4	23	-17	-3	x	x
Cc1oc2cc(O)ccc2c(=O)c1Oc1ccccc1	-2	4	5	-2	x	x
COc1cc(C(=S)N2CCCCC2)ccc1O	-5	36*	-3	-1	-22	-4
O=C(COc1ccccc1C(=O)N/N=C\c1ccc(O)c(O)c1)N/N=C/c1ccc(O)c(O)c1	-4	76*	x	1	74*	0
